Assay results: ChEMBL document CHEMBL1143373, “Novel 6-methanesulfonamide-3,4-methylenedioxyphenyl-N-acylhydrazones: orally effective anti-inflammatory drug candidates” (Bioorg Med Chem, 2009)
Active and inactive are the calls of the source.

Key:
[1] = system: Rattus norvegicus; assay: Antiinflammatory activity in Wistar rat assessed as inhibition of carrageenan-induced paw edema volume at 300 umol/kg, po administered 1 hrs prior to carrageenan challenge measured after 3 hrs; assay type: functional; parameters: scale not given: the % may be the effect or the level left
Procedure, shortened: (§1)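 Fasted Wistar rats of both sexes (150–200 g), given compound orally as a suspension in 5% arabic gum in saline. One hour later, 1% carrageenan (1 mg/paw) injected subplantar into one hind paw, saline into the other. Volumes measured by glass plethysmometer at 3 h. Edema taken as the carrageenan-minus-saline paw difference, expressed as % inhibition vs vehicle. n = 8–10.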

[2] = system: Mus musculus; assay: Antinociceptive activity against formalin-induced pain in mouse assessed as inhibition of paw licking response during inflammatory phase at 300 umol/kg, po measured 15 to 30 mins after formalin injection; assay type: functional; parameters: scale not given: the % may be the effect or the level left
Procedure, shortened: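 Mice received 20 µL of 2.5% formalin subplantar in the hind paw. The inflammatory (second) phase was recorded 15–30 min after injection.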

[3] = system: Rattus norvegicus; assay: Antiinflammatory activity in po dosed Wistar rat assessed as inhibition of carrageenan-induced paw edema volume administered 1 hrs prior to carrageenan challenge measured after 3 hrs; assay type: functional; procedure, shortened: as §1
[4] = system: Rattus norvegicus; assay: Antiinflammatory activity against arachidonic acid-induced ear edema in Wistar rat; assay type: functional, organism-based
[5] = system: Rattus norvegicus; assay: Antihyperalgesic activity in Wistar rat assessed as inhibition of carrageenan-induced thermal hyperalgesia at 300 umol/kg, po by hotplate test; assay type: functional, organism-based
Procedure, shortened: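 Fasted Wistar rats of both sexes (150–200 g), dosed orally with 300 µmol/kg as a suspension in 5% arabic gum in saline (vehicle controls). Carrageenan 1% (1 mg/paw) injected subplantar 1 h later. Hot plate held at 51 °C, cut-off 20 s. Left hind paw withdrawal latency read at 0, 30, 60, 120, 180 and 240 min post-challenge. Hyperalgesia taken as the latency drop from time 0. n = 8 per group.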

[6] = system: Mus musculus; assay: Antinociceptive activity in mouse assessed as inhibition of acetic acid-induced constrictions at 300 umol/kg, po; assay type: functional; parameters: scale not given: the % may be the effect or the level left
[7] = target: Prostaglandin G/H synthase 1 (Homo sapiens, UniProt P23219); assay: Inhibition of COX1 in human whole blood assessed as TXB2 production by enzyme immunoassay; assay type: tissue-based
Chain of Prostaglandin G/H synthase 1 (P23219 whole entry): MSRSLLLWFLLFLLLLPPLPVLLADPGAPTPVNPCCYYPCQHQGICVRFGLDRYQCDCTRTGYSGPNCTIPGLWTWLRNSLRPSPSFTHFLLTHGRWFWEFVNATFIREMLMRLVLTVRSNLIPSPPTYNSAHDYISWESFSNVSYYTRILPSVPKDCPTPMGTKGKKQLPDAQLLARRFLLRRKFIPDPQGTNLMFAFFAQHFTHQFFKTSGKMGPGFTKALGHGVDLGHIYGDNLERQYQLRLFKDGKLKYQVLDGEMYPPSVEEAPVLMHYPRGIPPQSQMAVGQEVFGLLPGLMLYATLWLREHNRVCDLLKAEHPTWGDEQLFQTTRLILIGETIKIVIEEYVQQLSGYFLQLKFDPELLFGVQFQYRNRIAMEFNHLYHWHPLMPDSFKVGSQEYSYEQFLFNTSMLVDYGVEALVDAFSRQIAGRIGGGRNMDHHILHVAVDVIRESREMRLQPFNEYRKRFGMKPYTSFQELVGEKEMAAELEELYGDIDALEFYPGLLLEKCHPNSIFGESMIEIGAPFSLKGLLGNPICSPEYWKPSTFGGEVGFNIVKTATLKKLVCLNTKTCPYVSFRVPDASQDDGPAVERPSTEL

[8] = target: T1, Prostaglandin G/H synthase 2 (Homo sapiens, UniProt P35354); assay: Inhibition of COX2 in LPS-stimulated human whole blood assessed as TXB2 production by enzyme immunoassay; assay type: tissue-based
T1 sequence (P35354 whole entry): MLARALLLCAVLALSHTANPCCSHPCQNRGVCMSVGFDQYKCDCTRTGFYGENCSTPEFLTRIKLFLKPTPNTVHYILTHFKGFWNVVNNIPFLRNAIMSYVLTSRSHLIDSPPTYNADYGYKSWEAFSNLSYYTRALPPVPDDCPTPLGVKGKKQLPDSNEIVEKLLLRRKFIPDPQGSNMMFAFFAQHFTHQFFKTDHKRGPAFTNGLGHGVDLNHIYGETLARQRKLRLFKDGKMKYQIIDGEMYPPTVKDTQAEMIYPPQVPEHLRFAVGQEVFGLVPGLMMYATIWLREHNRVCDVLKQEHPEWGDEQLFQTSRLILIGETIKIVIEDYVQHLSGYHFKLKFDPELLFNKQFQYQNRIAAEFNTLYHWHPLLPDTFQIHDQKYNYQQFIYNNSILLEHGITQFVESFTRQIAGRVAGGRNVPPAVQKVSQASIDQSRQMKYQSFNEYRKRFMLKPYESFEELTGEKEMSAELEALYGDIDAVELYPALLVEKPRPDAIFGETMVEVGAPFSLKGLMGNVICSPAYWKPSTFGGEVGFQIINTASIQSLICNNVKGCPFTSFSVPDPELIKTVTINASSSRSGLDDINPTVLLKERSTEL

SMILES	Activity [1] [%]	Activity [2] [%]	further results
CS(=O)(=O)Nc1cc2c(cc1C(=O)N/N=C/c1cccs1)OCO2	36		
CS(=O)(=O)Nc1ccc([N+](=O)[O-])cc1Oc1ccccc1 [NIMESULIDE]	57.5	58.5	
O=C(N/N=C/c1cccs1)c1ccc2c(c1)OCO2	29.7		
CS(=O)(=O)Nc1cc2c(cc1C(=O)N/N=C/c1ccccc1)OCO2	59.6	48.7	ED50 [3]: 97.8 µmol/kg; Activity [4]: Active; Activity [5]: Active; Activity [6]: 70%; IC50 [7]: 4.1 µM; IC50 [8]: 10.2 µM
CS(=O)(=O)Nc1cc2c(cc1C(=O)N/N=C/c1ccco1)OCO2	37.9		
